Assay results reported in ChEMBL document CHEMBL1127427, “Effect of molecular manipulation on the estrogenic activity of a brain-targeting estradiol chemical delivery system” (J Med Chem, 1994).

Experiments:
[1] = test system: Rattus norvegicus; experiment: Compound is evaluated for effect on serum estradiol, 14 days subsequent to a single intravenous dose determined by means of a radioimmunoassay; format: functional, organism-based
How it was run: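 Adult male Sprague-Dawley rats (175–200 g), conscious and restrained, given a single tail-vein iv injection of 0.025 mmol/kg (equal to 5 mg/kg E2-CDS) or DMSO vehicle (0.5 mL/kg). Serum taken at day 14. Estradiol measured in duplicate by Coat-a-Count RIA. Antibody cross-reactivity with E2-Q+ <0.1%; detection limit 10 pg/mL. Mean ± SEM.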

[2] = Compound was evaluated for oxidation rate constant in brain homogenate; format: ADME, tissue-based
How it was run: (§1)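 Male Sprague-Dawley rats were PBS-perfused and their organs homogenized in PBS: brain 2% w/v, liver 1.0% w/v. Compound loss followed by the fall in 360 nm absorbance. Pseudo-first-order rate constant taken from log(A360) versus time. Triplicate runs; half-life given as mean ± SEM.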

[3] = Compound was evaluated for first order half-life in brain homogenate.; format: ADME, tissue-based; how it was run: as §1
[4] = species: Rattus norvegicus; experiment: Compound is tested in male rats for its effect on the prostate weight; format: functional, Prostate gland; design: concentration or dose not given beside the values
How it was run: (§2)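 Adult male Sprague-Dawley rats (175–200 g) received a single iv tail-vein dose of 0.025 mmol/kg (equal to 5 mg/kg E2-CDS) or DMSO vehicle (0.5 mL/kg). Weighed daily for 14 days. Euthanized at day 14; organ excised and weighed. Expressed as mg per 100 g body weight, mean ± SEM, n=6.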

[5] = species: Rattus norvegicus; experiment: Compound is tested in male rats for its effect on the pituitary weight; format: functional; design: concentration or dose not given beside the values; how it was run: as §2
[6] = Compound was evaluated for oxidation rate constant in liver homogenate; format: ADME, tissue-based; details: tissue homogenate; how it was run: as §1
[7] = species: Rattus norvegicus; experiment: Compound was tested in male rats for its effect on the seminal vesicle weight; format: functional; design: concentration or dose not given beside the values; how it was run: as §2
[8] = Compound was evaluated for first order half-life in liver homogenate.; format: ADME, tissue-based; how it was run: as §1

Row | SMILES | Concentration [1] | k [2] | half-life [3] | Activity [4] | Activity [5] | k [6] | Activity [7] | half-life [8]
1 | C[C@]12CC[C@@H]3c4ccc(O)cc4CC[C@H]3[C@@H]1CC[C@@H]2OC(=O)C1=CN(CC2CC2)C=CC1 | 40.4 pg/mL | 0.00611 min⁻¹ | 1.9 h | 54.31% | 4.4% | 0.0183 min⁻¹ | 97.29% | 0.633 h
2 | CCN1C=CCC(C(=O)O[C@H]2CC[C@H]3[C@@H]4CCc5cc(O)ccc5[C@H]4CC[C@]23C)=C1 | 37.7 pg/mL | 0.00353 min⁻¹ | 3.3 h | 32.06% | 6.17% | 0.0323 min⁻¹ | 70.75% | 0.367 h
3 | C[C@]12CC[C@@H]3c4ccc(O)cc4CC[C@H]3[C@@H]1CC[C@@H]2O [ESTRADIOL] | 22.2 pg/mL | – | – | 62.26% | 3.88% | – | 107.36% | –
4 | CC(C)N1C=CCC(C(=O)O[C@H]2CC[C@H]3[C@@H]4CCc5cc(O)ccc5[C@H]4CC[C@]23C)=C1 | 43.6 pg/mL | 0.0058 min⁻¹ | 2 h | 68.64% | 4.86% | 0.0263 min⁻¹ | 104.62% | 0.433 h
5 | C[C@]12CC[C@@H]3c4ccc(O)cc4CC[C@H]3[C@@H]1CC[C@@H]2OC(=O)C1=CN(CCCO)C=CC1 | 44.3 pg/mL | 0.00567 min⁻¹ | 2.05 h | 75.22% | 4.6% | 0.0242 min⁻¹ | 106.49% | 0.483 h
6 | CN1C=CCC(C(=O)O[C@H]2CC[C@H]3[C@@H]4CCc5cc(O)ccc5[C@H]4CC[C@]23C)=C1 | 53 pg/mL | 0.00577 min⁻¹ | 2.02 h | 35.75% | 6.46% | 0.0815 min⁻¹ | 68.15% | 0.533 h
7 | C[C@]12CC[C@@H]3c4ccc(O)cc4CC[C@H]3[C@@H]1CC[C@@H]2OC(=O)C1=CN(Cc2ccccc2)C=CC1 | 42 pg/mL | 0.00238 min⁻¹ | 4.8 h | 67.38% | 4.86% | 0.00892 min⁻¹ | 97.43% | 1.32 h
8 | CCCCCCN1C=CCC(C(=O)O[C@H]2CC[C@H]3[C@@H]4CCc5cc(O)ccc5[C@H]4CC[C@]23C)=C1 | 37.4 pg/mL | 0.00268 min⁻¹ | 4.32 h | 66.26% | 5.28% | 0.0123 min⁻¹ | 95.66% | 0.933 h
9 | CCCN1C=CCC(C(=O)O[C@H]2CC[C@H]3[C@@H]4CCc5cc(O)ccc5[C@H]4CC[C@]23C)=C1 | 42.9 pg/mL | 0.00736 min⁻¹ | 1.57 h | 46.4% | 5.32% | 0.0153 min⁻¹ | 85.97% | 0.867 h
